From ChEMBL document CHEMBL3352511, “Pyrrole-3-carboxamides as potent and selective JAK2 inhibitors” (Bioorg Med Chem, 2014)
pIC50: −log10 of the molar value. In brackets after ≈: the same amount, converted by molar mass. Activity calls are given as the source filed them. No cut-off for these calls is given here.

Experiments:
[1] = molecular target: Dual specificity protein kinase CLK1 (Homo sapiens) (UniProt P49759); assay: Inhibition of human CLK1 at 0.1 uM
Procedure, shortened: (§1)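 KINOMEscan active-site-directed competition binding panel of 442 human kinases, compound tested at 0.1 µM. Primary screen results expressed as % Ctrl, where lower values mean stronger binding.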

[2] = Solubility of the compound in buffer at pH7; type: physicochemical; conditions: pH 7
[3] = molecular target: Dual specificity protein kinase CLK4 (Homo sapiens) (UniProt Q9HAZ1); assay: Inhibition of human CLK4 at 0.1 uM; procedure, shortened: as §1
Dual specificity protein kinase CLK4 (Homo sapiens), sequence (Q9HAZ1 whole entry, looked up): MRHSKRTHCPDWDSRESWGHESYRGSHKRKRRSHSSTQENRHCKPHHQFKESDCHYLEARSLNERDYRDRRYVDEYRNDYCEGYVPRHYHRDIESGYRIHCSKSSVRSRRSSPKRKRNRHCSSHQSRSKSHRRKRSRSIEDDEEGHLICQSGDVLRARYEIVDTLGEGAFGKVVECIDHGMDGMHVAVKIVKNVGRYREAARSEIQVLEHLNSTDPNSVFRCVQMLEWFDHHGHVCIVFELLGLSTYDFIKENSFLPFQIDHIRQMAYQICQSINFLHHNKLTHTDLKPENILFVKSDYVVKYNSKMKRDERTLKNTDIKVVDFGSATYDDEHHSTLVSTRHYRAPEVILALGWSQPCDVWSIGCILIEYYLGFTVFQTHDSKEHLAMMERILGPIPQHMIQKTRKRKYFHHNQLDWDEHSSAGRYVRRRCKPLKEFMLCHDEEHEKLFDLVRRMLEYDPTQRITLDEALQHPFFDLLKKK

SET-2 [4] = assay: Inhibition of STAT3 phosphorylation in human SET2 cells xenografted in SCID mouse assessed as tumor growth inhibition at 50 mg/kg, po as single dose measured up to 12 hrs post treatment; type: functional, organism-based; set-up: dose 50 mg/kg
Procedure, shortened: (§2)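 SET-2 s.c. xenografts in irradiated female SCID mice were given one oral dose. Tumours were collected at several post-treatment times, 3 animals per time. Tumour lysates were western blotted for P-STAT5 and P-STAT3, with GAPDH as loading control.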

[5] = Antiproliferative activity against human DERL7 cells after 72 hrs by Cell Titer-Glo assay; type: functional, cell-based; conditions: DERL7, 72 h
SET-2 [6] = assay: Inhibition of STAT3 phosphorylation in human SET2 cells xenografted in SCID mouse assessed as tumor growth inhibition at 30 mg/kg, po as single dose measured at 1 to 3 hrs post treatment; type: functional, organism-based; set-up: dose 30 mg/kg; procedure, shortened: as §2
Mus musculus [7] = assay: Toxicity in human SET2 cells xenografted SCID mouse assessed as reversible body weight loss at 30 mg/kg, po bid for 10 consecutive days measured after 10 days; conditions: in vivo, 240 h
[8] = Antitumor activity against human SET2 cells xenografted in SCID mouse assessed as tumor growth inhibition at 50 mg/kg, po bid administered as 5 days on 5 days off for 3 cycles; type: functional; conditions: SET-2, 120 h, read-out: TGI
Procedure, shortened: (§3)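 Female SCID mice, 5–6 weeks old, given 200 Rads whole-body gamma irradiation, then inoculated s.c. with 10^7 SET-2 cells. Dosing by mouth started at 100-200 mm³ tumours; controls received vehicle (0.5% methocel). Seven animals per study.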

[9] = Volume of distribution at steady state in Balb nu/nu mouse at 10 mg/kg, iv; type: ADME, organism-based; set-up: dose 10 mg/kg, route intravenous; conditions: in vivo, read-out: Vdss
Procedure, shortened: (§4)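 Overnight-fasted male Nu/Nu mice, single intravenous dose in 10% Tween 80 in 5% dextrose, three mice. Saphenous vein blood taken at predose, 0.083, 0.5, 1, 6 and 24 h. Plasma obtained by centrifugation at 10,000g, 3 min, 4 °C, stored at -80 °C, then analysed by LC/MS/MS.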

JAK3/JAK1 (Homo sapiens) = JAK3/JAK1 (Homo sapiens) (UniProt P52333+P23458); assay: Inhibition of JAK1/3-induced STAT5 phosphorylation in IL-2-activated human DERL7 cells at 10 uM after 2 hrs by SDS-PAGE analysis; type: cell-based
Procedure, shortened: (§5)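 DERL-7 cells were kept in RPMI 1640 with 10% FBS and 20 ng/ml human IL-2, then starved 18 h. Compound was applied for 2 h, followed by IL-2 stimulation (20 ng/ml, 15 min, 37 °C). Cold-PBS-washed cells were lysed in RIPA. Lysates were resolved by SDS-PAGE and western blotted for P-STAT5 and total STAT5, with ECL detection.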

[10] = AUC(infinity) in Balb nu/nu mouse at 10 mg/kg, iv; type: ADME, organism-based, Plasma; set-up: dose 10 mg/kg, route intravenous, time infinity; conditions: Balb nu/nu, plasma; procedure, shortened: as §4
Mus musculus [11] = assay: Toxicity in human SET2 cells xenografted SCID mouse assessed as reversible body weight loss at 50 mg/kg, po bid administered as 5 days on 5 days off for 3 cycles; type: organism-based; set-up: dose 50 mg/kg, route oral; conditions: in vivo, 120 h
Procedure, shortened: (§6)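 SET-2 xenografts (10^7 cells s.c.) in irradiated female SCID mice, seven per study, dosed orally from 100-200 mm³ tumours, with 0.5% methocel vehicle controls. Body weight loss recorded at end of treatment.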

SET-2 [12] = assay: Inhibition of STAT5 phosphorylation in human SET2 cells xenografted in SCID mouse assessed as tumor growth inhibition at 50 mg/kg, po as single dose measured up to 12 hrs post treatment; type: functional, organism-based; set-up: dose 50 mg/kg; procedure, shortened: as §2
DERL7 = assay: Effect on total STAT5 level in IL-2-activated human DERL7 cells at 0.08 to 10 uM after 2 hrs by SDS-PAGE analysis; type: functional, cell-based; procedure, shortened: as §5
[13] = Half life in Balb nu/nu mouse at 10 mg/kg, iv; type: ADME, organism-based; set-up: dose 10 mg/kg, route intravenous; conditions: in vivo; procedure, shortened: as §4
[14] = Half life in Balb nu/nu mouse at 10 mg/kg, po; type: ADME, organism-based; set-up: dose 10 mg/kg, route oral; conditions: in vivo
Procedure, shortened: (§7)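 Overnight-fasted male Nu/Nu mice, single oral dose in 0.5% methocel, three mice. Saphenous vein blood taken at predose, 0.083, 0.5, 1, 6 and 24 h. Plasma obtained by centrifugation at 10,000g, 3 min, 4 °C, stored at -80 °C, then analysed by LC/MS/MS.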

[15] = molecular target: Tyrosine-protein kinase JAK2 (Homo sapiens, UniProt O60674, V617F)
Tyrosine-protein kinase JAK2, sequence (O60674 whole entry V617F): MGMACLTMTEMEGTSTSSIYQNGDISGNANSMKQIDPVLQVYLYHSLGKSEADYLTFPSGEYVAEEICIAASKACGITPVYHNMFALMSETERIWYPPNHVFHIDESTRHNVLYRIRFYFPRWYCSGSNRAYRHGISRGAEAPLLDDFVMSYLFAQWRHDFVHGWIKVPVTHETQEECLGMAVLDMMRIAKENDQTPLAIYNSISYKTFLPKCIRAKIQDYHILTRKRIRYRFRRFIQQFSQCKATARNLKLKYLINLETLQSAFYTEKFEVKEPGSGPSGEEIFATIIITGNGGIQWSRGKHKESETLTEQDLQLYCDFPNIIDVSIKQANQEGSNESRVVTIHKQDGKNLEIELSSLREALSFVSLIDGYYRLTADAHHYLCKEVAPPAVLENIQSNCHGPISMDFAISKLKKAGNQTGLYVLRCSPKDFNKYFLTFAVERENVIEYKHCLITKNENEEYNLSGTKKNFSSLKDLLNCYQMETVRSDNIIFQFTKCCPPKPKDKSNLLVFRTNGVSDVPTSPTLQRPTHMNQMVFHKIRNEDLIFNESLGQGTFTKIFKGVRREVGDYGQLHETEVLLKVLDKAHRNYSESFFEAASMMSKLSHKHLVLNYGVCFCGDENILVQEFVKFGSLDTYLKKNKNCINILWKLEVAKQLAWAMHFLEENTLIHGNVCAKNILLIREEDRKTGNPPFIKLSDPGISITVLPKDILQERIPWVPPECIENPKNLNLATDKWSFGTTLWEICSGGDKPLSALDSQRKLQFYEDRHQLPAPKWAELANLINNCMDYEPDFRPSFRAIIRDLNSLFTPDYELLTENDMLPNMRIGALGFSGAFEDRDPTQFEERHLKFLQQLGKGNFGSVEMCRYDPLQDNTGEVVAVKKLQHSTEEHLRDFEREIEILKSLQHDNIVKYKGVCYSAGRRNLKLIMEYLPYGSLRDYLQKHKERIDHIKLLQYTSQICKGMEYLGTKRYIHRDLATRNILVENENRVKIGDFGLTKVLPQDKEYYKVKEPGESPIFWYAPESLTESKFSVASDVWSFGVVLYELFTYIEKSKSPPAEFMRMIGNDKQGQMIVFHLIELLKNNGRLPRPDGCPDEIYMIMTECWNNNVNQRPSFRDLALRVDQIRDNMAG

[16] = molecular target: Dual specificity tyrosine-phosphorylation-regulated kinase 1B (Homo sapiens) (UniProt Q9Y463); assay: Inhibition of human DYRK1B at 0.1 uM; procedure, shortened: as §1
Dual specificity tyrosine-phosphorylation-regulated kinase 1B (Homo sapiens), sequence (Q9Y463 whole entry, looked up): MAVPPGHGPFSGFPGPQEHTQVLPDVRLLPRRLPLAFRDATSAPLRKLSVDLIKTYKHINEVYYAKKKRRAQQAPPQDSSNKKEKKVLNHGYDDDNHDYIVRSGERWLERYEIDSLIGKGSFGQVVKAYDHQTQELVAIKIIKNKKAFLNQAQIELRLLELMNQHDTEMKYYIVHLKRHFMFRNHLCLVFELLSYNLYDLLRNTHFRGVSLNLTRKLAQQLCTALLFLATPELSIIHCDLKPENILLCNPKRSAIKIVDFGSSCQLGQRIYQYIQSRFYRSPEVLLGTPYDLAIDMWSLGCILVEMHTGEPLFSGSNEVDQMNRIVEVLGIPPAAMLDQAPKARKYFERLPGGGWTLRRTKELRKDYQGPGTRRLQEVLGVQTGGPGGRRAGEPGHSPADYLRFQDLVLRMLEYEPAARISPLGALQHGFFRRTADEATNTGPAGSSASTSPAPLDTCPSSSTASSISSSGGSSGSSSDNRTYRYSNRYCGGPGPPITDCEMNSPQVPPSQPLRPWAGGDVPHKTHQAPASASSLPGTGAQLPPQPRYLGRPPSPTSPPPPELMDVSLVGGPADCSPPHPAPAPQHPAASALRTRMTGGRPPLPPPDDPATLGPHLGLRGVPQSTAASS

[17] = Antitumor activity against human SET2 cells xenografted in SCID mouse assessed as tumor growth inhibition at 30 mg/kg, po bid for 10 consecutive days; type: functional; conditions: SET-2, read-out: TGI; procedure, shortened: as §3
[18] = molecular target: Dual specificity tyrosine-phosphorylation-regulated kinase 1A (Homo sapiens) (UniProt Q13627); assay: Inhibition of human DYRK1A at 0.1 uM; procedure, shortened: as §1
[19] = Cmax in Balb nu/nu mouse at 10 mg/kg, iv; type: ADME, organism-based; set-up: dose 10 mg/kg, route intravenous; conditions: in vivo; procedure, shortened: as §4
[20] = molecular target: Dual specificity protein kinase CLK2 (Homo sapiens) (UniProt P49760); assay: Inhibition of human CLK2 at 0.1 uM; procedure, shortened: as §1
Dual specificity protein kinase CLK2 (Homo sapiens), sequence (P49760 whole entry, looked up): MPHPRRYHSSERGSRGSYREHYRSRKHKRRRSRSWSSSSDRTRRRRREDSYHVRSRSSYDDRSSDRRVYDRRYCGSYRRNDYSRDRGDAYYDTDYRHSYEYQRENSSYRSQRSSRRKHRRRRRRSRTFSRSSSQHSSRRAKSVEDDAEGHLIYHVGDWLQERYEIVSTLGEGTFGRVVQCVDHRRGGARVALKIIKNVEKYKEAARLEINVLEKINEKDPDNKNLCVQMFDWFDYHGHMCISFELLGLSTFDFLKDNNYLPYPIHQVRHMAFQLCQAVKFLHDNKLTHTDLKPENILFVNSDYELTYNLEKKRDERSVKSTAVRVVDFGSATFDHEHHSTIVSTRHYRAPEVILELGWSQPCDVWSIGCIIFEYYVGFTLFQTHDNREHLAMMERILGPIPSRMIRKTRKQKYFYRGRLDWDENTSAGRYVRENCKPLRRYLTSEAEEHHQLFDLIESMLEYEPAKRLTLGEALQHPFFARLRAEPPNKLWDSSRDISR

A2780 = assay: Antiproliferative activity against human A2780 cells after 72 hrs by Cell Titer-Glo assay; type: functional, cell-based; conditions: A2780, 72 h
[21] = AUC(infinity) in Balb nu/nu mouse at 10 mg/kg, po; type: ADME, organism-based; set-up: time infinity, dose 10 mg/kg, route oral; conditions: plasma; procedure, shortened: as §7
[22] = Cmax in Balb nu/nu mouse at 10 mg/kg, po; type: ADME, organism-based; set-up: dose 10 mg/kg, route oral; conditions: in vivo; procedure, shortened: as §7
Mus musculus [23] = assay: Toxicity in human SET2 cells xenografted SCID mouse assessed as reversible body weight loss at 15 mg/kg, po bid for 10 consecutive days; type: organism-based; set-up: dose 15 mg/kg, route oral; conditions: in vivo; procedure, shortened: as §6
SET-2 [24] = assay: Effect on total STAT5 level in human SET2 cells at 0.08 to 10 uM after 2 hrs by SDS-PAGE analysis; type: functional, cell-based
Procedure, shortened: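 SET-2 cells were grown in RPMI 1640 with 10% FBS at 37 °C, 5% CO₂, and exposed to compound or DMSO for 2 h at 37 °C. Cells were washed in cold PBS and lysed in RIPA buffer. Equal lysate amounts went through SDS-PAGE and nitrocellulose transfer, then 5% milk/TBST blocking and overnight 4 °C probing for total STAT3/STAT5 and phospho-STAT, with ECL detection.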

Dual specificity protein kinase CLK1 (Homo sapiens), sequence (P49759 whole entry, looked up): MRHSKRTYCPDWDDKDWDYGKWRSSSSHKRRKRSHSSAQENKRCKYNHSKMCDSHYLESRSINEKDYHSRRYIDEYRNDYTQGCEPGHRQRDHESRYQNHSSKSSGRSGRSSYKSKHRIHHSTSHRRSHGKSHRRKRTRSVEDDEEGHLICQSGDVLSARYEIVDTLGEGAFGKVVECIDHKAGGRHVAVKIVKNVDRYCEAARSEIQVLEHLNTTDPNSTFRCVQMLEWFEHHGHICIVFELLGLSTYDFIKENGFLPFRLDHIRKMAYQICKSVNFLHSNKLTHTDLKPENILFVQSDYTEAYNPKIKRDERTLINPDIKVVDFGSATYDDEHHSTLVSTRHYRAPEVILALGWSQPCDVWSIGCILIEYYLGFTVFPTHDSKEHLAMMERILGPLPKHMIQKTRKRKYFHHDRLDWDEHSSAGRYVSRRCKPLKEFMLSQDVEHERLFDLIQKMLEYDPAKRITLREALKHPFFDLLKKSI

NC(=O)c1cc(-c2ccnc(N)n2)[nH]c1-c1cc(C(F)(F)F)ccc1Cl
inhibition [1]: 1% | solubility [2]: 159 µM (≈ 60.7 µg/mL) | inhibition [3]: 1% | inhibition (SET-2 [4]): Active | pIC50 [5]: 5.73 | inhibition (SET-2 [6]): Active | Activity (Mus musculus [7]): 6% | inhibition in vivo at 50 mg/kg [8]: 95% | Vd [9]: 0.9 L/kg | inhibition (JAK3/JAK1 (Homo sapiens)): Active | AUC(0-inf) [10]: 26.4 µM·h | Activity (Mus musculus [11]): 15% | inhibition (SET-2 [12]): Active | Activity (DERL7): inactive | half-life [13]: 1.1 h | half-life [14]: 2.3 h | pIC50 [15]: 6.32 | inhibition [16]: 1% | inhibition in vivo at 30 mg/kg [17]: 71% | inhibition [18]: 1% | Cmax [19]: 17.6 µM | inhibition [20]: 1% | pIC50 (A2780): 5.83 | AUC(0-inf) [21]: 9.5 µM·h | Cmax [22]: 4.2 µM | Activity (Mus musculus [23]): 2% | Activity (SET-2 [24]): inactive
